Measurements: ChEMBL document CHEMBL1156121, “Synthesis and antioxidant properties of some novel 5H-dibenz[b,f]azepine derivatives in different in vitro model systems” (Eur J Med Chem, 2010)
Active and inactive are the calls of the source. No cut-off for these calls is given here.

Experiments:
Blood [1] = assay: Antioxidant activity against copper-induced low density lipoprotein oxidation in human blood assessed as malonoldehyde formation by thiobarbituric acid method; format: functional, tissue-based
How it was run: (§1)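 Human LDL isolated from fasting volunteers' plasma by ultracentrifugation, then dialysed against PBS pH 7.4 (0.1 mg LDL protein/mL). Compounds at 10 and 25 were incubated with LDL and 40 µL of 2 mM CuSO4 in 50 mM phosphate buffer pH 7.4 at 37 °C. Controls were run without compound and without copper. Aliquots taken at 2, 4 and 6 h were heated with TBA/TCA at 95 °C for 45 min. TBARS (MDA) was read at 532 nm.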

[2] = Antioxidant activity against lipid peroxidation at 25 uM by beta-carotene linoleate method; format: functional
How it was run: (§2)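 β-Carotene/linoleic acid/Tween-40 emulsion, with chloroform removed, was mixed with compound in ethanol; BHA and ascorbic acid were run at the same concentrations as references. Absorbance was read at 470 nm at t=0 and then every 30 min to 180 min. Results are given as % antioxidant activity, mean ± SD, n = 3.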

[3] = Antioxidant activity assessed as reduction of […]/ferricyanide complex; format: functional
How it was run: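 Oyaizu method. Compounds (50 and 100) were incubated in 0.2 M phosphate buffer pH 6.6 with 1% potassium ferricyanide at 50 °C for 20 min. After adding 10% TCA and centrifuging, the supernatant was diluted with water and mixed with 0.1% FeCl3, then A700 was read. Values are means of three independent samples.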

[4] = Antioxidant activity against lipid peroxidation at 50 uM by beta-carotene linoleate method; format: functional; how it was run: as §2
[5] = system: Radical scavenging activity; assay: Antioxidant activity assessed as DPPH radical scavenging activity; format: functional
How it was run: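 Ethanolic compound solutions (10, 25, 50, 100, 200, 500) were mixed with 0.1 mM DPPH in ethanol (4 mL to 1 mL sample) and kept in the dark at room temperature for 20 min. A517 was compared with a compound-free blank, giving % inhibition = (A0−A1)/A0×100. IC50 was read from the plot of % scavenging against concentration.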

Blood [6] = assay: Antioxidant activity against copper-induced low density lipoprotein oxidation in human blood assessed as malonoldehyde formation at 25 uM after 2 hrs by thiobarbituric acid method; format: functional; how it was run: as §1
Blood [7] = assay: Antioxidant activity against copper-induced low density lipoprotein oxidation in human blood assessed as malonoldehyde formation at 10 uM after 6 hrs by thiobarbituric acid method; format: functional; how it was run: as §1
Blood [8] = assay: Antioxidant activity against copper-induced low density lipoprotein oxidation in human blood assessed as malonoldehyde formation at 25 uM after 6 hrs by thiobarbituric acid method; format: functional; how it was run: as §1
Blood [9] = assay: Antioxidant activity against copper-induced low density lipoprotein oxidation in human blood assessed as malonoldehyde formation at 10 uM after 2 hrs by thiobarbituric acid method; format: functional; how it was run: as §1

Row | Structure (SMILES) | IC50 [5] [µM] | Activity (Blood [1]) | Activity [2] [%] | Activity [3] | Activity [4] [%] | Activity (Blood [6]) [%] | Activity (Blood [7]) [%] | Activity (Blood [8]) [%] | Activity (Blood [9]) [%] | Activity [5]
1 | O=C(CCCl)N1c2ccccc2C=Cc2ccccc21 |  | inactive |  | inactive |  | 7.43 | 8.87 | 12.43 | 5.34 | inactive
2 | O=C1O[C@H]([C@@H](O)CO)C(O)=C1O [ASCORBIC ACID] | 13.2 |  |  |  |  |  |  |  |  | 
3 | COc1ccc(O)c(C(C)(C)C)c1.COc1ccc(O)cc1C(C)(C)C [BUTYLATED HYDROXYANISOLE] | 14.1 |  |  |  |  |  |  |  |  | 

Further lines, with some results ahead:

Row | IC50 [5] [µM] | Structure (SMILES) | Activity (Blood [1]) | Activity [2] [%] | Activity [3] | Activity [4] [%] | Activity (Blood [6]) [%] | Activity (Blood [7]) [%] | Activity (Blood [8]) [%] | Activity (Blood [9]) [%] | Activity [5]
4 | 15.3 | O=C(CCNc1ccc(O)cc1)N1c2ccccc2C=Cc2ccccc21 | Active | 87.1 | Dose-dependent effect | 88.7 |  |  |  |  | 
5 | 13.9 | COc1cc(NCCC(=O)N2c3ccccc3C=Cc3ccccc32)ccc1O |  | 91.5 | Dose-dependent effect | 91.3 | 70.41 | 72.93 | 89.61 | 56.13 | 
6 | 17.4 | O=C(CCNc1cccc(O)c1)N1c2ccccc2C=Cc2ccccc21 | Active |  | Dose-dependent effect |  |  |  |  |  | 
7 | 16.1 | O=C(CCNc1ccccc1O)N1c2ccccc2C=Cc2ccccc21 | Active |  | Dose-dependent effect |  |  |  |  |  | 
8 | 14.8 | O=C(CCNc1ccc(O)c([N+](=O)[O-])c1)N1c2ccccc2C=Cc2ccccc21 | Active | 88.4 | Dose-dependent effect | 90 |  |  |  |  | 
